Screening data: PubChem BioAssay, several laboratories
Tb hexokinase = blocks Trypanosoma brucei hexokinase 1 activity. recombinant TbHK1, G6PDH-coupled NADH A340. inhibition, % at 10 µM. 0.11% of 220,000 active;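 active means inhibition of 50% or more in the single-dose primary screen; inactive means inhibition below 50%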
EP2 mod = modulates human prostaglandin E2 receptor EP2 signaling; P43116; EP2-expressing cells, cAMP HTRF FRET, PGE2 co-stimulation; induction, % at 25 µM; 0.83% of 260,000 active; AID 940;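 active means compounds whose cAMP rise, as percent of the full-agonist control response, exceeds 60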;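 further: rat C6 glioma line stably carrying human EP2 under a CMV promoter; the protocol text gives 20 µM as final concentration; 100% = response of wells given 1 µM PGE2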
HKDC1 inh = inhibitors of human hexokinase HKDC1; inhibition, % at 20 µM; Q2TB90; AID 493160; 0.16% of 340,000 active; recombinant HKDC1, G6PDH/diaphorase resazurin coupled fluorescence;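 active means inhibition above about 35% when tested at 20 µM, limit read from the data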;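 further: plate controls were DMSO wells with enzyme for no effect and DMSO wells lacking enzyme for full effect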
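test system = in-house recombinant HK5 (HKDC1) enzyme | amount = HKDC1 at 5 µg/mL | control set = DMSO-enzyme wells negative, buffer-substituted wells positive | compound = one dose of 20 µM, 1% DMSO | schedule = reaction time 90 min, room temperature, protected from light | technique = resorufin fluorescence at 613 nm | reagent = glucose with 1 mM ATP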
PfG6PD inh = PfG6PD (Plasmodium falciparum) enzyme inhibition; inhibition, % at 20 µM; PfGluPho enzyme, NADPH resazurin-diaphorase fluorescence; AID 504690; 0.78% of 350,000 active;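 active means inhibition reaching at least a set limit at 20 µM in the primary screen, cut at about 59% in these data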;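 further: 0% = DMSO wells with substrate and 100% = DMSO wells lacking glucose-6-phosphate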
PHOSPHO1 block = blocks human PHOSPHO1 phosphatase activity | Q8TCT1 | recombinant PHOSPHO1, absorbance phosphatase assay | inhibition, % at 13.3 µM | 1.1% of 290,000 active | AID 1565; in the data active means inhibition above about 60%
Target sequence (Q8TCT1 whole entry, looked up): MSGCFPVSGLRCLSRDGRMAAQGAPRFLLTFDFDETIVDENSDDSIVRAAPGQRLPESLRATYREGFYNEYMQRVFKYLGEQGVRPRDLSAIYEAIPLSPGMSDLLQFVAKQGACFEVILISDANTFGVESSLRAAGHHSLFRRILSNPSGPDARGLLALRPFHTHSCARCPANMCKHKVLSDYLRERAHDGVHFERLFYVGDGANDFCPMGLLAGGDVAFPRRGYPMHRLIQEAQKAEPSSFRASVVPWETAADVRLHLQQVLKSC
PGE2 EP2 inh = blocks the human prostaglandin E2 receptor EP2 | C6 glioma cells expressing human EP2, cAMP TR-FRET; cells stimulated with saturating PGE2 | 0.52% of 260,000 active | inhibition, % at 25 µM;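 active means percent inhibition above 40 after rounding to a whole number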;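 further: rat C6 glioma host cells with rolipram phosphodiesterase inhibitor present; the protocol text gives 20 µM as final concentration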
EP2 confirm = human EP2 receptor cAMP induction, negative in counter-screens; 47% of 1,300 active; C6 glioma EP2 cells, cAMP HTRF induction; plus low (about EC15) PGE2 agonist; AID 1080; calls only at 20 µM (by protocol); shares compounds with EP2 mod;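 active means cAMP induction above 50% in the main assay while under 30% in all four parallel counter assays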;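 further: rat C6 glioma cells stably expressing human EP2 receptor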
* hit, by the source's call; i = inactive; . = no result shown; + = active, no number; ! = not confirmed by another sample. Hits are enriched below; roughly 2.5% of the tested compounds scored in any of these assays.

SMILES | Tb hexokinase | EP2 mod | HKDC1 inh | PfG6PD inh | PHOSPHO1 block | PGE2 EP2 inh | EP2 confirm
O=C(CSc1nc(Cc2ccccc2)nc2ccccc12)c1ccc2c(c1)OCCO2 | -0.3 | 66.2* | -1.9 | 7.5 | -17.9 | 4.8 | +
COc1ccc(Nc2nc(-c3cc4cccc(OC)c4oc3=O)cs2)cc1 | -2.9 | 70.5* | -9.8 | 11.9 | -2.4 | 6.0 | +
CCOc1ccc(OCC)c(NC(=O)CN2CCN(c3ccc(C)cc3C)CC2)c1 | 5.8 | 78.6* | 3.5 | 7.9 | -22.9 | . | +
Cc1ccc(C(Sc2ccccc2)C(Cn2cncn2)C(=O)c2ccccc2)cc1 (stereo not given) | 4.1 | 72.8* | -10.3 | -2.2 | 14.1 | 8.3 | +
Cc1cccc(C)c1OCc1nnc(SCC(=O)Nc2nccs2)n1-c1ccccc1 | 0.2 | 51.1 | 11.1 | -8.7 | -9.3 | -2.4 | i
N#Cc1sc2nc(C3CC3)cc(-c3ccc(Cl)cc3)c2c1N | 5.1 | 75.7* | 7.9 | 11.5 | 10.8 | 11.2 | i
CC[C@@H](Cn1nnc2ccccc2c1=O)NC(=O)C1(c2ccc(Cl)cc2)CCC1 | . | 6.7 | . | . | . | 8.1 | .
CN(c1ccccc1)C1CCCCC1NS(=O)(=O)c1ccc(Cl)cc1 (stereo not given) | 14.9 | 65.6* | 2.4 | 17.5 | 10.7 | 5.6 | +
CCc1nnc(NC(=O)c2c(O)c3cccc4c3n(c2=O)CC4)s1 | . | 10.7 | . | . | -11.7 | 7.6 | .
S=c1nc(-c2cccc(Cl)c2)[nH][nH]1 | -2.1 | 25.8 | -7.0 | 16.9 | -5.1 | 15.2 | .
c1ccc(-c2nnc(CN3CCN(c4ccccc4)CC3)o2)cc1 | -1.6 | -47.1 | -4.0 | 3.5 | -45.0 | 11.3 | .
CC1(C)CC(=O)C2=C(C1)OC1=C(C(=O)CC(C)(C)C1)C2c1ccc(O)c([N+](=O)[O-])c1 | -7.0 | 29.3 | -4.2 | -18.4 | -15.8 | 8.1 | .
CC(=O)N(C)c1nnc(-c2ccc(F)cc2)s1 | . | -3.5 | . | . | . | 8.2 | .
CCC1Oc2ccccc2N(Cc2ccccc2C)C1=O (stereo not given) | -3.9 | 74.3* | -0.3 | -3.8 | -7.4 | 6.0 | +
CCC(C)(C)C1CCC(=NNC(=S)Nc2ccccc2)CC1 (stereo not given) | 12.9 | 20.6 | -1.9 | 6.0 | -0.7 | 7.1 | .
Cc1cccc(C(=O)Nc2nnc(C(C)(C)C)s2)c1 | . | -32.9 | . | . | . | 12.0 | .
Cc1cc(C)c(S(=O)(=O)N(C2=NCCS2)S(=O)(=O)c2c(C)cc(C)cc2C)c(C)c1 | 6.4 | 71.4* | 2.0 | -9.3 | -8.1 | 15.6 | i
CCn1c(/N=C/c2ccccc2O)nc2ccccc21 | . | . | 4.6 | -5.0 | 8.8 | . | .
COc1ccc2c(c1)NC1(CCN(C(=O)c3ccc(=O)[nH]n3)CC1)c1cccn1-2 | . | -109.8 | . | . | . | 14.4 | .
C/C(=N\N(Cc1ccccc1)c1ccccc1)c1cccnc1 | -8.0 | 69.8* | 1.1 | 3.5 | 1.8 | 9.4 | i
CCOC(=O)c1c(-c2ccc(-c3ccccc3)cc2)csc1NC(=O)CCN1CCOCC1 | -17.1 | 73.2* | -0.3 | 3.0 | -5.2 | 11.6 | +
CCOC(=O)c1ccc2nc(C(F)(F)F)[nH]c(=O)c2c1 | -9.6 | 73.0* | 1.1 | -14.8 | -8.7 | 13.4 | i
COc1ccc(/C=C(\C#N)C(N)=O)cc1OC | . | 76.5* | . | . | . | 12.1 | i
O=C(CSc1nnc(COc2ccc(Br)cc2)o1)Nc1cccc(Cl)c1 | . | -115.6 | . | . | . | 11.3 | .
COc1ccccc1-n1c(SCC(=O)Nc2cccc(Cl)c2C)nc2ccccc2c1=O | . | -7.9 | . | . | . | 10.1 | .
SMILES | Tb hexokinase | EP2 mod | HKDC1 inh | PfG6PD inh | PHOSPHO1 block | PGE2 EP2 inh | EP2 confirm
CCOc1ccccc1NC(=O)c1c(Br)cnn1C | -0.3 | 68.5* | -2.5 | -10.3 | -5.7 | 2.8 | i
COC1CCC(C(=O)NC(c2ccccc2)c2nccn2C)CC1 (stereo not given) | . | -11.8 | . | . | . | 10.0 | .
Cc1ccc2[nH]c(=O)c(CN(Cc3nnnn3CCc3ccccc3)CC3CCCO3)cc2c1 (stereo not given) | . | 21.4 | . | . | . | 11.1 | .
CC(C)(Oc1ccc(Cl)cc1)C(=O)Nc1nc2c(s1)CCCC2 | . | -56.9 | . | . | . | 8.2 | .
Cc1sc(-c2cc3ccccc3oc2=O)nc1-c1ccccc1 | . | 36.2 | . | . | . | 7.3 | .
Nc1cc(Cl)ccc1Oc1ccc(Cl)cc1 | 1.7 | 65.9* | -2.7 | 19.6 | 28.4 | 0.4 | i
